DDE Tn7 FP inh = inhibitors of Tn7 peptide binding to human fibrin DD(E); P02675; FP displacement of FITC-Tn7 peptide from fibrin DD(E); 0% = median of compound wells per plate; inhibition, % at 8.3 µM; hit rate 0.13% among 370,000;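 active = inhibition above the mean of compounds falling within the control limits plus 3 SD of them, cut at about 14% in these data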
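Test system – human fibrin DD(E) · Times – 10 min preincubation, 3 h with tracer, room temperature · Detection – fluorescence polarization of the labelled Tn7 tracer · Measure – percent inhibition normalized to high-control wells · Benchmarks – high control wells with 10 µM unlabelled Aha-Tn7 peptide (full inhibition) · Repeats – singlicate testing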
PKA-R1A activ = PKA-R1A complex activation; P00514+P68181; PKA-R1A dissociation, Cy5-IP20 fluorescence polarization; scaled: DMSO 0%, 113 µM cGMP 100%; hit rate 0.083% among 340,000; activation, % at 11.4 µM;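 active = percent activation above the mean of all tested compounds plus 3 SD, cut at about 19% in these data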;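 also: higher means more PKAc released from R1A so a rise in polarization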
PKA-R2B act = activators of human PKA-R2B complex; PKA-R2B holoenzyme dissociation, Cy5-IP20 fluorescence polarization; R2B truncated from residue 108, S112A mutant; 0% DMSO only, 100% 113 µM cGMP; activation, % at 11.4 µM; hit rate 0.079% among 340,000; AID 504700;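 active = activation above a cutoff set at the mean over all compounds plus 3 SD, cut at about 18% in these data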;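 also: higher means more holoenzyme dissociation and a rise in polarization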
Target sequence (P31323 whole entry, looked up, other chains not shown, the tested form may be a part): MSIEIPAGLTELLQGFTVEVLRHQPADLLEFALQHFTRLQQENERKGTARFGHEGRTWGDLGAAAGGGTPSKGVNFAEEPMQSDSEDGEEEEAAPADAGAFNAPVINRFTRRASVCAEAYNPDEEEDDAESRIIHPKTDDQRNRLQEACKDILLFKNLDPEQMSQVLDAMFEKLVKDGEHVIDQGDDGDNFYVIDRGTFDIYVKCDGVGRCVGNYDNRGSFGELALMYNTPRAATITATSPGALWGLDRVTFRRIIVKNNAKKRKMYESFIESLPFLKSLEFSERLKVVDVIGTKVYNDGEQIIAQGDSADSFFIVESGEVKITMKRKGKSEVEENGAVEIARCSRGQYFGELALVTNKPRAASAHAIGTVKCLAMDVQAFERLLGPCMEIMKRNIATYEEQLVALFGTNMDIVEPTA
Neddylation inh = cullin neddylation inhibition; inhibition, % at 25 µM; TR-FRET cullin neddylation, biochemical; P61081+Q13564; hit rate 0.58% among 360,000; AID 651699; in the data active = inhibition above about 36%
DDE Tn6 FP inh = disrupts Tn6 cyclic peptide binding to fibrin D-Dimer-E complex. P02675. AID 720509. Fibrin DD(E) TRITC-Tn6 fluorescence polarization displacement. inhibition, % at 8.3 µM. hit rate 0.21% among 370,000;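 active = inhibition above a per-campaign cutoff: mean of compounds within control limits plus 3 SD, cut at about 15% in these data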
Tn6 DDE ctr = DD(E)-Tn6 binding inhibition, counter-screen; Fibrin DD(E), TRITC-Tn6 fluorescence polarization displacement; 0% = median of compound wells, not DMSO; shares compounds with DDE Tn6 FP inh; inhibition, % at 8.3 µM; hit rate 2% among 680;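 active = inhibition above the mean of test compounds lying between the control limits plus 3 SD of those, cut at about 14% in these data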
DDE Tn6 confirm = DD(E)-Tn6 binding inhibition, FP confirmation; inhibition, % at 8.3 µM; shares compounds with DDE Tn6 FP inh; FP displacement of TRITC-Tn6 peptide from DD(E); 0% = per-plate median of test wells; hit rate 10% among 680;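 active = inhibition above the mean of compounds lying within the control limits plus 3 SD, cut at about 16% in these data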
Each line names hits and unclear results; the compound was inactive in the other large screens (follow-up assays come after a bar, where shown). An excerpt weighted towards active compounds, which were near 1% of everything screened.

O=C(Nc1ccc(S(=O)(=O)Nc2ncccn2)cc1)C1CC(=O)N(c2ccc(Cl)cc2)C1 (stereo unspecified)	DDE Tn6 FP inh 16.6 | Tn6 DDE ctr inactive | DDE Tn6 confirm inactive
Cc1cccc(-c2cc(N3CCCN(C)CC3)n3nccc3n2)c1	DDE Tn6 FP inh 16.2 (not shown: PKA-R1A activ, PKA-R2B act, Neddylation inh) | Tn6 DDE ctr inactive | DDE Tn6 confirm inactive
CC1CN(c2ccnc3cc(Cl)ccc23)CCN1C(=O)c1ccc(Cl)cc1 (stereo unspecified)	none (no result: PKA-R1A activ, PKA-R2B act, Neddylation inh)
Cc1cccc(OCC(=O)NCC(=O)N/N=C/c2ccc([N+](=O)[O-])cc2)c1	none
CCN1CCN(c2ccc(S(=O)(=O)N3CCCCC3)cc2NC(=O)/C=C/c2cccc(OC)c2OC)CC1	DDE Tn6 FP inh 16.1 | Tn6 DDE ctr inactive | DDE Tn6 confirm inactive
COc1ccc(CCN2CC(C(=O)OCC(=O)c3c(N)n(CC(C)C)c(=O)n(C)c3=O)CC2=O)cc1OC (stereo unspecified)	DDE Tn6 FP inh 43.8 | Tn6 DDE ctr inactive | DDE Tn6 confirm inactive
Cc1ccccc1CS(=O)(=O)Cc1ccc(C(=O)Nc2ccc(F)cc2)o1	none (no result: PKA-R1A activ, PKA-R2B act, Neddylation inh)
CCCCN1C(=O)C(C(=O)OCC)CC2=C1CCCC2=O (stereo unspecified)	none
COc1ccc2oc(C(=O)OCC(=O)N3CCC(C)CC3)c(C)c2c1	none (not shown: Neddylation inh)
CC(=O)N1C[C@@H](CO)[C@@H](N(C)C(=O)Nc2cccc3ccccc23)C[C@H]1c1ccccc1	none (no result: PKA-R1A activ, PKA-R2B act, Neddylation inh)
Nc1ccc(N2CCOCC2)c(S(=O)(=O)Nc2ccccc2Cl)c1	DDE Tn6 FP inh 17.9 | Tn6 DDE ctr inactive | DDE Tn6 confirm inactive
COC(=O)N/N=C/c1cn(CCOc2ccc(OC)cc2)c2ccccc12	none
O=C(NCc1ccccc1)C1=C[C@H](c2ccc3c(c2)OCO3)C[C@H](OCc2ccc(CO)cc2)O1	none
COC(=O)C1=C(N)Oc2cc(N(C)C)ccc2C1c1ccccc1OC (stereo unspecified)	DDE Tn6 FP inh 36.2 (not shown: Neddylation inh) | Tn6 DDE ctr inactive | DDE Tn6 confirm inactive
CSc1ccc(S(=O)(=O)N2CC(=O)Nc3ccccc32)cc1	DDE Tn6 FP inh 15.8 | Tn6 DDE ctr inactive | DDE Tn6 confirm inactive
CCCCn1c(O)c(C(CC)=Nc2ccc3c(c2)CCC3)c(=O)[nH]c1=O	DDE Tn6 FP inh 16.5 | Tn6 DDE ctr inactive | DDE Tn6 confirm inactive
CCOc1ccc(S(=O)(=O)N(CC(=O)NCc2cccnc2)c2ccc(F)cc2)cc1	DDE Tn6 FP inh 18.1 | Tn6 DDE ctr inactive | DDE Tn6 confirm inactive
CN1c2ccccc2C(O)=C(C(=S)Nc2ccccc2)S1(=O)=O	none
C=CCNC(=O)CN(C(=O)Cc1cccc(OC(F)(F)F)c1)c1cccc(Br)c1	none (no result: PKA-R1A activ, PKA-R2B act, Neddylation inh)
CCCC[C@H]1C2CC(OC(=O)NCCCc3ccccc3)C(C2)[C@H]2CCCCN21 (stereo partly specified)	none (no result: PKA-R1A activ, PKA-R2B act, Neddylation inh)
CC(C)(C)c1ccc(NC(=O)CCNC(=O)c2ccco2)cc1	DDE Tn6 FP inh 15.5 | Tn6 DDE ctr inactive | DDE Tn6 confirm inactive
N=c1c(C(=O)NC2CCCC2)cc2c(=O)n3ccccc3nc2n1CCN1CCOCC1	DDE Tn6 FP inh 15.6 (not shown: Neddylation inh) | Tn6 DDE ctr inactive | DDE Tn6 confirm inactive
Cc1nc2ccc(N)cc2s1	DDE Tn6 FP inh 15.3 | Tn6 DDE ctr inactive | DDE Tn6 confirm inactive
FC(F)(F)c1cccc(Nc2cc(-c3ccccc3)nc3ncnn23)c1	none
COCCN(CC1CCCN(C2Cc3ccccc3C2)C1)C(=O)c1ccc(C(C)=O)cc1 (stereo unspecified)	DDE Tn6 FP inh 15.9 | Tn6 DDE ctr inactive | DDE Tn6 confirm inactive
COc1ccc(C(=O)NCc2nnc(SCC(=O)Nc3cc(OC)ccc3OC)o2)cc1	DDE Tn6 FP inh 15.4 | Tn6 DDE ctr inactive | DDE Tn6 confirm inactive
CC(=O)C1=C(C)Nc2ncnn2C1c1ccccc1OCc1ccccc1 (stereo unspecified)	DDE Tn6 FP inh 18.4 | Tn6 DDE ctr inactive | DDE Tn6 confirm inactive
COC(=O)[C@H](CC(C)C)N(CCCc1cn(CC2CCCCC2)nn1)S(=O)(=O)c1ccc(F)cc1Br	none (no result: PKA-R1A activ, PKA-R2B act, Neddylation inh)
CCCCCCC(=O)Nc1cc2c(C)cc(=O)oc2cc1C	none
O=C(NC(Cc1cccc(F)c1)C(=O)O)C1CCCCC1 (stereo unspecified)	DDE Tn6 FP inh 15.9 | Tn6 DDE ctr inactive | DDE Tn6 confirm inactive
CC1CCN(C(=O)COC(=O)Cc2c[nH]c3ccccc23)CC1	DDE Tn6 FP inh 21.4 | Tn6 DDE ctr inactive | DDE Tn6 confirm inactive
Cc1cc(NS(=O)(=O)c2ccc(NC(=O)CSc3nnc(-c4ccco4)n3-c3ccc(Cl)cc3)cc2)nc(C)n1	none (no result: PKA-R1A activ, PKA-R2B act, Neddylation inh)
CCN1CCc2nc3sc(C(=O)N4CCc5ccccc5C4)c(N)c3cc2C1	none
CCOc1ccccc1NC(=O)NCc1ccccn1	DDE Tn6 FP inh 19.0 | Tn6 DDE ctr inactive | DDE Tn6 confirm inactive
O=C(Cn1[nH]c(=O)c2ccccc2c1=O)OCC(=O)c1ccccc1Cl	DDE Tn6 FP inh 15.5 | Tn6 DDE ctr inactive | DDE Tn6 confirm inactive
Cc1ccc(CNC(=O)CN2c3cccc4cccc(c34)S2(=O)=O)cc1	none
CN1CCCCC(NC(=O)c2cccc(C(F)(F)F)c2)C1=O (stereo unspecified)	none (no result: PKA-R1A activ, PKA-R2B act, Neddylation inh)
COC1=C[C@H](C(=O)NCc2ccc(Br)cc2)C(C)C(c2ccccc2)CC1=O (stereo partly specified)	none (no result: PKA-R1A activ, PKA-R2B act, Neddylation inh)
CC(CNC(=O)[C@@H](Cc1ccccc1)NC(=O)[C@H]1O[C@@H](n2cnc3c(=O)[nH]c(N)nc32)[C@H](O)[C@@H]1O)c1ccccc1 (stereo partly specified)	none (no result: PKA-R1A activ, PKA-R2B act, Neddylation inh)
CCCC[C@H]1C2CC(OC(=O)Nc3ccc(Cl)cc3)C(C2)[C@H]2CCCCN21 (stereo partly specified)	none (no result: PKA-R1A activ, PKA-R2B act, Neddylation inh)
CCN1CC2=C(OC(N)=C(C#N)C2c2ccccc2)/C(=C\c2ccccc2)C1 (stereo unspecified)	DDE Tn6 FP inh 25.0 | Tn6 DDE ctr inactive | DDE Tn6 confirm inactive
CCOC(=O)N1CCN(C(=O)C[C@H]2C(=O)N(CCCOC)C3=CCCC[C@@]32C(=O)OCC)CC1	DDE Tn6 FP inh 15.3 (no result: PKA-R1A activ, PKA-R2B act, Neddylation inh) | Tn6 DDE ctr inactive | DDE Tn6 confirm inactive
COc1ccccc1N1CCN(CC(=O)c2c[nH]c3ccccc23)CC1	none
Cc1cc(=O)oc2cc(OC(C)C(=O)O)c(Cl)cc12 (stereo unspecified)	none
O=C(Nc1ccc(Cl)cc1)N(CCCN1CCOCC1)Cc1cccs1	none

Screening data (PubChem)
